What all share (type): functional, Artery
The test system of assay [1] is Rattus norvegicus. Kind of assay: Baseline mean aortic blood pressure in conscious renal (1clip/2kidney) hypertensive rats at dose 1 mg/kg administered orally. The gist of the method:
(§1)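 Oral dosing in rats cannulated for aortic blood pressure monitoring. Only rats with mean aortic pressure >160 mmHg were used; they weighed 280-320 g at cannulation. Rats had free access to standard chow and tap water on a 12-h dark/12-h light cycle. The value is the pre-dose mean aortic pressure, given as mean ± 1 SEM; 3-6 rats per dose.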

In assay [2] the test system is Rattus norvegicus. Kind of assay: Baseline mean aortic blood pressure in conscious renal (1clip/2kidney) hypertensive rats at dose 0.3 mg/kg administered orally. The gist of the method: as §1
In assay [3] the test system is Rattus norvegicus. Kind of assay: Baseline mean aortic blood pressure in conscious renal (1clip/2kidney) hypertensive rats at dose 10 mg/kg administered orally. The gist of the method:
as §1

Assay [4] deals with Rattus norvegicus. Kind of assay: Maximum change aortic blood pressure in conscious renal (1clip/2kidney) hypertensive rats at dose 1 mg/kg administered orally at 4 hr. Conditions: route oral.
In assay [5] the test system is Rattus norvegicus. Kind of assay: Maximum change aortic blood pressure in conscious renal (1clip/2kidney) hypertensive rats at dose 3 mg/kg administered orally at 5 hr. Conditions: route oral.
Assay [6] concerns Rattus norvegicus. Kind of assay: Baseline mean aortic blood pressure in conscious renal (1clip/2kidney) hypertensive rats at dose 3 mg/kg administered orally. In outline: as §1
The subject of assay [7] is Rattus norvegicus. Description: Maximum change aortic blood pressure in conscious renal (1clip/2kidney) hypertensive rats at dose 10 mg/kg administered orally at 5 hr. To be noted: route oral.
For assay [8], the system named is Rattus norvegicus. Description: Maximum change aortic blood pressure in conscious renal (1clip/2kidney) hypertensive rats at dose 0.3 mg/kg administered orally at 10 hr. Conditions: route oral.
Assay [9] concerns Rattus norvegicus. Kind of assay: Maximum change aortic blood pressure in conscious renal (1clip/2kidney) hypertensive rats at dose 10 mg/kg administered orally at 5 hr. To be noted: route oral.
In assay [10] the test system is Rattus norvegicus. Description: Maximum change aortic blood pressure in conscious renal (1clip/2kidney) hypertensive rats at dose 3 mg/kg administered orally at 2 hr. To be noted: route oral.
The subject of assay [11] is Rattus norvegicus. Description: Maximum change aortic blood pressure in conscious renal (1clip/2kidney) hypertensive rats at dose 30 mg/kg administered orally at 9 hr. Conditions: route oral.
In assay [12] the test system is Rattus norvegicus. Kind of assay: Maximum change aortic blood pressure in conscious renal (1clip/2kidney) hypertensive rats at dose 1 mg/kg administered orally at 7 hr. Conditions: route oral.
In assay [13] the test system is Rattus norvegicus. Description: Baseline mean aortic blood pressure in conscious renal (1clip/2kidney) hypertensive rats at dose 30 mg/kg administered orally. The gist of the method:
as §1

The test system of assay [14] is Rattus norvegicus. Kind of assay: Maximum change aortic blood pressure in conscious renal (1clip/2kidney) hypertensive rats at dose 30 mg/kg administered orally at 10 hr. To be noted: route oral.
Assay [15] relates to Rattus norvegicus. Kind of assay: Maximum change aortic blood pressure in conscious renal (1clip/2kidney) hypertensive rats at dose 30 mg/kg administered orally at 8 hr. Conditions: route oral.
Assay [16] has as its system Rattus norvegicus. Description: Maximum change aortic blood pressure in conscious renal (1clip/2kidney) hypertensive rats at dose 10 mg/kg administered orally at 10 hr. Conditions: route oral.
In assay [17] the test system is Rattus norvegicus. Description: Maximum change aortic blood pressure in conscious renal (1clip/2kidney) hypertensive rats at dose 1 mg/kg administered orally at 1 hr. Conditions: route oral.
Assay [18] concerns Rattus norvegicus. Description: Baseline mean aortic blood pressure in conscious renal (1clip/2kidney) hypertensive rats at dose 1 mg/kg administered orally. To be noted: route oral. In outline:
as §1

The subject of assay [19] is Rattus norvegicus. Description: Maximum change aortic blood pressure in conscious renal (1clip/2kidney) hypertensive rats at dose 1 mg/kg administered orally at 10 hr. To be noted: route oral.
In assay [20] the test system is Rattus norvegicus. Description: Baseline mean aortic blood pressure in conscious renal (1clip/2kidney) hypertensive rats at dose 30 mg/kg administered orally. To be noted: route oral. In outline:
as §1

The test system of assay [21] is Rattus norvegicus. Description: Maximum change aortic blood pressure in conscious renal (1clip/2kidney) hypertensive rats at dose 0.3 mg/kg administered orally at 5 hr. Conditions: route oral.
For assay [22], the system named is Rattus norvegicus. Description: Maximum change aortic blood pressure in conscious renal (1clip/2kidney) hypertensive rats at dose 10 mg/kg administered orally at 4 hr. Conditions: route oral.
In assay [23] the test system is Rattus norvegicus. Description: Maximum change aortic blood pressure in conscious renal (1clip/2kidney) hypertensive rats at dose 1 mg/kg administered orally at 8 hr. To be noted: route oral.
Assay [24] deals with Rattus norvegicus. Kind of assay: Maximum change aortic blood pressure in conscious renal (1clip/2kidney) hypertensive rats at dose 10 mg/kg administered orally at 6 hr. To be noted: route oral.
Assay [25] deals with Rattus norvegicus. Kind of assay: Maximum change aortic blood pressure in conscious renal (1clip/2kidney) hypertensive rats at dose 3 mg/kg administered orally at 8 hr. To be noted: route oral.
Assay [26] concerns Rattus norvegicus. Description: Maximum change aortic blood pressure in conscious renal (1clip/2kidney) hypertensive rats at dose 30 mg/kg administered orally. To be noted: route oral.
The test system of assay [27] is Rattus norvegicus. Description: Maximum change aortic blood pressure in conscious renal (1clip/2kidney) hypertensive rats at dose 0.3 mg/kg administered orally at 2 hr. Conditions: route oral.
Assay [28] deals with Rattus norvegicus. Description: Maximum change aortic blood pressure in conscious renal (1clip/2kidney) hypertensive rats at dose 30 mg/kg administered orally at 6 hr. Conditions: route oral.
Assay [29] has as its system Rattus norvegicus. Kind of assay: Maximum change aortic blood pressure in conscious renal (1clip/2kidney) hypertensive rats at dose 30 mg/kg administered orally at 6 hr. To be noted: route oral.
In assay [30] the test system is Rattus norvegicus. Kind of assay: Maximum change aortic blood pressure in conscious renal (1clip/2kidney) hypertensive rats at dose 1 mg/kg administered orally at 9 hr. To be noted: route oral.
For assay [31], the system named is Rattus norvegicus. Kind of assay: Maximum change aortic blood pressure in conscious renal (1clip/2kidney) hypertensive rats at dose 1 mg/kg administered orally at 6 hr. Conditions: route oral.
Assay [32] relates to Rattus norvegicus. Description: Maximum change aortic blood pressure in conscious renal (1clip/2kidney) hypertensive rats at dose 3 mg/kg administered orally at 6 hr. Conditions: route oral.

Take `CCOC(=O)[C@H](CCc1ccccc1)N[C@@H](C)C(=O)N1Cc2ccccc2C[C@H]1C(=O)O`: the MABP with Rattus norvegicus [1] is given as 196 mmHg; with Rattus norvegicus [2], 157 mmHg; in the assay on Rattus norvegicus [3], 181 mmHg; in the assay with Rattus norvegicus [4], -54 mmHg; in the assay with Rattus norvegicus [5], -62 mmHg; in the assay on Rattus norvegicus [6] it was 188 mmHg. The MABP is reported as -87 mmHg in the assay with Rattus norvegicus [7] and -50 mmHg in the assay on Rattus norvegicus [8].
Consider `C[C@H](N[C@@H](CCc1ccccc1)C(=O)O)C(=O)N1Cc2ccccc2C[C@H]1C(=O)O`, for which the MABP with Rattus norvegicus [9] is -76 mmHg; with Rattus norvegicus [1], 199 mmHg; with Rattus norvegicus [10] it was -45 mmHg; in the assay with Rattus norvegicus [3] it was 199 mmHg; in the assay with Rattus norvegicus [11] it was -89 mmHg; in the assay with Rattus norvegicus [12], -44 mmHg. Moreover, the values for the MABP with Rattus norvegicus [6] and with Rattus norvegicus [13] were 199 mmHg and 192 mmHg, respectively.
As for `CCOC(=O)[C@@H](CCc1ccccc1)N[C@@H](C)C(=O)N1Cc2ccccc2C[C@H]1C(=O)O`, the figures for the MABP with Rattus norvegicus [14] and with Rattus norvegicus [13] were -11 mmHg and 172 mmHg, respectively.
For `CCOC(=O)[C@@H](CCc1ccccc1)N[C@@H](C)C(=O)N1Cc2cc(OC)c(OC)cc2C[C@H]1C(=O)O`, the MABP in the assay on Rattus norvegicus [15] is -15 mmHg; in the assay on Rattus norvegicus [13], 177 mmHg.
Consider `CCOC(=O)[C@H](CCc1ccccc1)N[C@@H](C)C(=O)N1Cc2ccccc2C[C@@H]1C(=O)O`, for which the MABP with Rattus norvegicus [11] is -20 mmHg; with Rattus norvegicus [13], 187 mmHg.
With `CCOC(=O)[C@H](CCc1ccccc1)N[C@@H](C)C(=O)N1Cc2ccccc2[C@H]1C(=O)O`, the MABP in the assay with Rattus norvegicus [16] is given as -80 mmHg; in the assay with Rattus norvegicus [3] it was 200 mmHg.
`CC(CS)C(=O)N1Cc2ccccc2CC1C(=O)O` (stereo unspecified): the MABP in the assay on Rattus norvegicus [1] is reported as 185 mmHg; in the assay with Rattus norvegicus [17], -45 mmHg.
Take `CCOC(=O)[C@H](CCc1ccccc1)N[C@@H](C)C(=O)N1Cc2cc(OC)c(OC)cc2C[C@@H]1C(=O)O`: the MABP in the assay with Rattus norvegicus [15] is on record as -16 mmHg; in the assay on Rattus norvegicus [13], 178 mmHg.
On to `CCOC(=O)C(CCc1ccccc1)NC(C)C(=O)N1Cc2ccccc2CC1C(=O)OCC` (stereo unspecified), for which the MABP with Rattus norvegicus [18] was 208 mmHg; in the assay with Rattus norvegicus [19], -69 mmHg.
For `O=C(O)C1c2ccccc2CN1C(=O)CCS` (stereo unspecified), the MABP with Rattus norvegicus [14] is given as -15 mmHg; in the assay with Rattus norvegicus [20], 174 mmHg.
As for `CCOC(=O)[C@H](CCc1ccccc1)N[C@@H](C)C(=O)N1CCC[C@H]1C(=O)O`, the MABP with Rattus norvegicus [21] was -79 mmHg; in the assay on Rattus norvegicus [1], 175 mmHg; with Rattus norvegicus [22], -112 mmHg; with Rattus norvegicus [2] it was 201 mmHg; with Rattus norvegicus [23], -43 mmHg; with Rattus norvegicus [3], 199 mmHg. Moreover, the figures for the MABP in the assay on Rattus norvegicus [5] and in the assay with Rattus norvegicus [6] were -112 mmHg and 200 mmHg, respectively.
Consider `COc1cc2c(cc1OC)CN(C(=O)C(C)NC(CCc1ccccc1)C(=O)O)C(C(=O)O)C2` (stereo unspecified), for which the MABP is reported as -107 mmHg in the assay on Rattus norvegicus [15]; 199 mmHg in the assay with Rattus norvegicus [1]; -52 mmHg in the assay with Rattus norvegicus [24]; -20 mmHg in the assay with Rattus norvegicus [23]; 199 mmHg in the assay with Rattus norvegicus [3]; 199 mmHg with Rattus norvegicus [6]. The figures for the MABP in the assay with Rattus norvegicus [13] and in the assay on Rattus norvegicus [25] were 181 mmHg and -52 mmHg, respectively.
As for `CC(NC(CCc1ccccc1)C(=O)O)C(=O)N1Cc2ccccc2C1C(=O)O` (stereo unspecified), the MABP in the assay with Rattus norvegicus [6] was 195 mmHg; in the assay on Rattus norvegicus [25], -74 mmHg.
For the compound `CC(CS)C(=O)N1Cc2ccccc2C1C(=O)O` (racemic), the MABP in the assay on Rattus norvegicus [20] amounted to 165 mmHg; in the assay on Rattus norvegicus [26] it was 0 mmHg.
Regarding `C[C@H](CS)C(=O)N1CCC[C@H]1C(=O)O` [CAPTOPRIL], the MABP in the assay on Rattus norvegicus [27] is -25 mmHg.
In the case of `CCOC(=O)C(CCc1ccccc1)N1C(=O)C2Cc3ccccc3CN2C(=O)C1C` (stereo unspecified) [DIKETOPIPERAZINE DERIVATIVE OF QUINAPRIL], the MABP in the assay on Rattus norvegicus [28] is -28 mmHg; with Rattus norvegicus [20], 186 mmHg.
For the compound `C[C@H](N[C@@H](CCc1ccccc1)C(=O)O)C(=O)N1CCC[C@H]1C(=O)O` [ENALAPRILAT ANHYDROUS], the MABP in the assay on Rattus norvegicus [29] was -70 mmHg; with Rattus norvegicus [1] it was 188 mmHg; in the assay on Rattus norvegicus [24] it was -57 mmHg; in the assay on Rattus norvegicus [10], -54 mmHg; in the assay on Rattus norvegicus [3] it was 188 mmHg; in the assay on Rattus norvegicus [6], 188 mmHg. Besides, the values for the MABP with Rattus norvegicus [30] and in the assay on Rattus norvegicus [13] were -51 mmHg and 176 mmHg, respectively.
For `CCOC(=O)[C@H](CCc1ccccc1)N[C@@H](C)C(=O)N1Cc2cc(OC)c(OC)cc2C[C@H]1C(=O)O` [MOEXIPRIL], the MABP in the assay on Rattus norvegicus [31] is reported as -43 mmHg; with Rattus norvegicus [21] it was -41 mmHg; in the assay with Rattus norvegicus [1], 182 mmHg; with Rattus norvegicus [24], -113 mmHg; in the assay on Rattus norvegicus [32], -39 mmHg; in the assay on Rattus norvegicus [2], 201 mmHg. The MABP came to 205 mmHg in the assay on Rattus norvegicus [3] and 179 mmHg in the assay on Rattus norvegicus [6].

The values above are taken from ChEMBL document CHEMBL1123237 (J Med Chem, 1986).
